According to ChEMBL document CHEMBL4011658 (J Med Chem, 2017):
≈ marks a conversion by molar mass, not a printed value. Calls of active or inactive are those of the source. The calls are words filed in the database; no cut-off is given here. Residues, ends and D or L forms follow the SMILES beside them. *: point of attachment. Boc = CC(C)(C)OC(=O)*; NHBn = c1ccc(CN*)cc1

Assays:
SK-OV-3 = experiment: Cytotoxicity against human SKOV3 cells assessed as reduction in cell viability after 48 hrs by neutral red uptake assay; type: cell-based; details: sk-ov-3, 48 h
Procedure, shortened: (§1)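 Cells seeded at 25 000 per well and grown 24 h to confluence, then exposed to peptides up to 10 μg/mL for 48 h; viability by modified neutral red uptake; doxorubicin positive control, DMSO negative control.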

Staphylococcus aureus [1] = experiment: Antibacterial activity against Staphylococcus aureus ATCC 29213 after […] hrs by alamar blue dye based CLSI method; type: functional
[2] = Selectivity index, ratio of cytotoxicity against African green monkey VERO cells to IC50 for Cryptococcus neoformans ATCC 90113; type: toxicity, cell-based; details: read-out: Selectivity Index
Escherichia coli = experiment: Antibacterial activity against Escherichia coli ATCC 35218 after 16 to 20 hrs by alamar blue dye based CLSI method; type: functional
[3] = Selectivity index, ratio of cytotoxicity against human SKOV3 cells to IC50 for Cryptococcus neoformans ATCC 90113; type: toxicity, cell-based; details: read-out: Selectivity Index
[4] = Selectivity index, ratio of cytotoxicity against pig LLC-PK1 cells to IC50 for Cryptococcus neoformans ATCC 90113; type: toxicity, cell-based; details: read-out: Selectivity Index
Vero = experiment: Cytotoxicity against African green monkey Vero cells assessed as reduction in cell viability after 48 hrs by neutral red uptake assay; type: cell-based; details: chlorocebus sabaeus; procedure, shortened: as §1
Cryptococcus neoformans [5] = experiment: Antifungal activity against Cryptococcus neoformans ATCC 90113 after 70 to 74 hrs by alamar blue dye based CLSI method; type: functional
[6] = Selectivity index, ratio of cytotoxicity against pig LLC-PK1 cells to IC50 for Staphylococcus aureus ATCC 29213; type: toxicity, cell-based; details: read-out: Selectivity Index
Procedure, shortened: (§2)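 Selectivity index is the ratio CTX/IC50. For CTX, cells were seeded at 25 000 per well and grown 24 h, then exposed to peptide up to 10 μg/mL for 48 h, with viability by neutral red uptake. […] The inoculum was 5 × 10^5 CFU/mL, with OD530 read before and after incubation.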

[7] = Selectivity index, ratio of cytotoxicity against pig LLC-PK1 cells to IC50 for methicillin-resistant Staphylococcus aureus ATCC 33591; type: toxicity, cell-based; details: read-out: Selectivity Index
Procedure, shortened: (§3)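 Selectivity index is the ratio CTX/IC50. For CTX, cells were seeded at 25 000 per well and grown 24 h, then given peptide up to 10 μg/mL for 48 h, with neutral red uptake read-out. […] OD530 was read before and after 16−20 h at 35 °C.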

BT-549 = experiment: Cytotoxicity against human BT549 cells assessed as reduction in cell viability after 48 hrs by neutral red uptake assay; type: cell-based; details: bt-549, 48 h; procedure, shortened: as §1
[8] = Selectivity index, ratio of cytotoxicity against human BT549 cells to IC50 for Staphylococcus aureus ATCC 29213; type: toxicity, cell-based; details: read-out: Selectivity Index; procedure, shortened: as §2
Aspergillus = experiment: Antifungal activity against Aspergillus; type: functional
[9] = Selectivity index, ratio of cytotoxicity against human SKOV3 cells to IC50 for Staphylococcus aureus ATCC 29213; type: toxicity, cell-based; details: read-out: Selectivity Index; procedure, shortened: as §2
[10] = Selectivity index, ratio of cytotoxicity against human SK-MEL cells to IC50 for Staphylococcus aureus ATCC 29213; type: toxicity, cell-based; details: read-out: Selectivity Index; procedure, shortened: as §2
SK-MEL = experiment: Cytotoxicity against human SK-MEL cells assessed as reduction in cell viability after 48 hrs by neutral red uptake assay; type: cell-based; procedure, shortened: as §1
[11] = Selectivity index, ratio of cytotoxicity against human SK-MEL cells to IC50 for Cryptococcus neoformans ATCC 90113; type: toxicity, cell-based; details: read-out: Selectivity Index
Staphylococcus aureus [12] = experiment: Antibacterial activity against methicillin-resistant Staphylococcus aureus ATCC 33591 after 16 to 20 hrs by alamar blue dye based CLSI method; type: functional
[13] = Selectivity index, ratio of cytotoxicity against African green monkey VERO cells to IC50 for Staphylococcus aureus ATCC 29213; type: toxicity, cell-based; details: read-out: Selectivity Index; procedure, shortened: as §2
LLC-PK1 = experiment: Cytotoxicity against pig LLC-PK1 cells assessed as reduction in cell viability after 48 hrs by neutral red uptake assay; type: cell-based, Sus scrofa; details: llc-pk1, 48 h; procedure, shortened: as §1
[14] = Selectivity index, ratio of cytotoxicity against human SKOV3 cells to IC50 for methicillin-resistant Staphylococcus aureus ATCC 33591; type: toxicity, cell-based; details: read-out: Selectivity Index; procedure, shortened: as §3
[15] = Selectivity index, ratio of cytotoxicity against human BT549 cells to IC50 for methicillin-resistant Staphylococcus aureus ATCC 33591; type: toxicity, cell-based; details: read-out: Selectivity Index; procedure, shortened: as §3
[16] = Selectivity index, ratio of cytotoxicity against human SK-MEL cells to IC50 for methicillin-resistant Staphylococcus aureus ATCC 33591; type: toxicity, cell-based; details: read-out: Selectivity Index; procedure, shortened: as §3
[17] = Selectivity index, ratio of cytotoxicity against African green monkey VERO cells to IC50 for methicillin-resistant Staphylococcus aureus ATCC 33591; type: toxicity, cell-based; details: read-out: Selectivity Index; procedure, shortened: as §3
[18] = Selectivity index, ratio of cytotoxicity against human BT549 cells to IC50 for Cryptococcus neoformans ATCC 90113; type: toxicity, cell-based; details: read-out: Selectivity Index
Candida = experiment: Antifungal activity against Candida; type: functional
Cryptococcus neoformans [19] = experiment: Fungicidal activity against Cryptococcus neoformans ATCC 350 at 0.89 ug/ml after 4 hrs by time kill assay; type: functional
Cryptococcus neoformans [20] = experiment: Antifungal activity against Cryptococcus neoformans ATCC 350 after 70 to 74 hrs by alamar blue dye based CLSI method; type: functional
Cryptococcus neoformans [21] = experiment: Fungicidal activity against Cryptococcus neoformans ATCC 350 at antifungal MIC after 4 hrs by time kill assay; type: functional
Cryptococcus neoformans [22] = experiment: Induction of membrane permeabilization in Cryptococcus neoformans ATCC 350 after 1 hr using FITC labeled compound by confocal microscopic analysis; type: functional

SMILES | Activity (SK-OV-3) [µg/mL] | IC50 (Staphylococcus aureus [1]) [µg/mL] | MBC (Staphylococcus aureus [1]) [µg/mL] | MIC (Staphylococcus aureus [1]) [µg/mL] | selectivity ratio [2] | Activity (Escherichia coli) | selectivity ratio [3] | selectivity ratio [4] | Activity (Vero) [µg/mL] | IC50 (Cryptococcus neoformans [5]) [µg/mL] | MFC (Cryptococcus neoformans [5]) [µg/mL] | MIC (Cryptococcus neoformans [5]) [µg/mL] | selectivity ratio [6] | Activity (BT-549) [µg/mL] | Activity (Aspergillus) | Activity (SK-MEL) [µg/mL] | selectivity ratio [11] | Activity (LLC-PK1) [µg/mL] | selectivity ratio [18] | Activity (Candida) | also measured
COC(=O)[C@H](Cc1c[nH]c(-c2ccc(C(C)(C)C)cc2)n1)NC(=O)[C@H](Cc1c[nH]c2ccccc12)NC(=O)[C@@H](N)Cc1c[nH]c(-c2ccc(C(C)(C)C)cc2)n1 | > 10 | 4.33 (≈ 5.72 µM) | > 20 | 10 (≈ 13.2 µM) | > 12 | inactive | > 12 | > 12 | > 10 | 0.83 (≈ 1.1 µM) | 1.25 (≈ 1.65 µM) | 1.25 (≈ 1.65 µM) | > 2.3 | > 10 | inactive | > 10 | > 12 | > 10 | > 12 | inactive | selectivity ratio [7]: > 1.49; selectivity ratio [8]: > 2.3; selectivity ratio [9]: > 2.3; selectivity ratio [10]: > 2.3; IC50 (Staphylococcus aureus [12]): 6.71 µg/mL (≈ 8.86 µM); MBC (Staphylococcus aureus [12]): > 20 µg/mL; MIC (Staphylococcus aureus [12]): > 20 µg/mL; selectivity ratio [13]: > 2.3; selectivity ratio [14]: > 1.49; selectivity ratio [15]: > 1.49; selectivity ratio [16]: > 1.49; selectivity ratio [17]: > 1.49
C[C@@H]1[C@H](O)[C@@H](C)/C=C/C=C/C=C/C=C/C=C/C=C/C=C/[C@H](O[C@@H]2O[C@H](C)[C@@H](O)[C@H](N)[C@@H]2O)C[C@@H]2O[C@](O)(C[C@@H](O)C[C@@H](O)[C@H](O)CC[C@@H](O)C[C@@H](O)CC(=O)O[C@H]1C)C[C@H](O)[C@H]2C(=O)O [AMPHOTERICIN B] |  |  |  |  |  |  |  |  |  |  | 1.25 (≈ 1.35 µM) | 1.25 (≈ 1.35 µM) |  |  |  |  |  |  |  |  | Activity (Cryptococcus neoformans [19]): Active; MIC (Cryptococcus neoformans [20]): 0.89 µg/mL (≈ 0.963 µM)
COC(=O)[C@H](Cc1c[nH]cn1)NC(=O)[C@H](Cc1c[nH]c2ccccc12)NC(=O)[C@H](Cc1c[nH]cn1)NC(=O)OC(C)(C)C (Boc-His-Trp-His-OMe) | > 10 |  |  |  |  | inactive |  |  | > 10 | > 20 |  |  |  | > 10 | inactive | > 10 |  | > 10 |  | inactive | Activity (Cryptococcus neoformans [21]): inactive
CC(C)(C)c1ccc(-c2nc(C[C@H](NC(=O)[C@H](Cc3c[nH]c4ccccc34)NC(=O)[C@@H](N)Cc3c[nH]c(-c4ccc(C(C)(C)C)cc4)n3)C(=O)NCc3ccccc3)c[nH]2)cc1 | > 10 | 3.72 (≈ 4.47 µM) | 20 (≈ 24 µM) | 10 (≈ 12 µM) | > 3.8 | inactive | > 3.8 | > 3.8 | > 10 | 2.6 (≈ 3.12 µM) | 5 (≈ 6.01 µM) | 5 (≈ 6.01 µM) | > 2.68 | > 10 | inactive | > 10 | > 3.8 | > 10 | > 3.8 | inactive | selectivity ratio [7]: > 1.49; selectivity ratio [8]: > 2.68; selectivity ratio [9]: > 2.68; selectivity ratio [10]: > 2.68; IC50 (Staphylococcus aureus [12]): 6.7 µg/mL (≈ 8.05 µM); MBC (Staphylococcus aureus [12]): > 20 µg/mL; MIC (Staphylococcus aureus [12]): > 20 µg/mL; selectivity ratio [13]: > 2.68; selectivity ratio [14]: > 1.49; selectivity ratio [15]: > 1.49; selectivity ratio [16]: > 1.49; selectivity ratio [17]: > 1.49
COC(=O)[C@H](Cc1c[nH]c(-c2ccccc2)n1)NC(=O)[C@H](Cc1c[nH]c2ccccc12)NC(=O)[C@@H](N)Cc1c[nH]c(-c2ccccc2)n1 | > 10 |  |  |  | > 2.7 | inactive | > 2.7 | > 2.7 | > 10 | 3.71 (≈ 5.75 µM) | 10 (≈ 15.5 µM) | 10 (≈ 15.5 µM) |  | > 10 | inactive | > 10 | > 2.7 | > 10 | > 2.7 | inactive | 
CC(C)(C)OC(=O)N[C@@H](Cc1cnc[nH]1)C(=O)N[C@@H](Cc1c[nH]c2ccccc12)C(=O)N[C@@H](Cc1cnc[nH]1)C(=O)NCc1ccccc1 (Boc-His-Trp-His-NHBn) | > 10 |  |  |  | > 12.5 | inactive | > 12.5 | > 12.5 | > 10 |  | 1.25 (≈ 1.87 µM) | 1.25 (≈ 1.87 µM) |  | > 10 | inactive | > 10 | > 12.5 | > 10 | > 12.5 | inactive | 
N[C@@H](Cc1c[nH]c(-c2ccccc2)n1)C(=O)N[C@@H](Cc1c[nH]c2ccccc12)C(=O)N[C@@H](Cc1c[nH]c(-c2ccccc2)n1)C(=O)NCc1ccccc1 | > 10 |  |  |  |  | inactive |  |  | > 10 | > 20 |  |  |  | > 10 | inactive | > 10 |  | > 10 |  | inactive | Activity (Cryptococcus neoformans [22]): inactive
CC(C)(C)OC(=O)N[C@@H](Cc1c[nH]c(-c2ccccc2)n1)C(=O)N[C@@H](Cc1c[nH]c2ccccc12)C(=O)N[C@@H](Cc1c[nH]c(-c2ccccc2)n1)C(=O)NCc1ccccc1 | > 10 | 7.6 (≈ 9.27 µM) | > 20 | > 20 | > 7.1 | inactive | > 7.1 | > 7.1 | > 10 | 1.4 (≈ 1.71 µM) | 2.5 (≈ 3.05 µM) | 2.5 (≈ 3.05 µM) | > 1.3 | > 10 | inactive | > 10 | > 7.1 | > 10 | > 7.1 | inactive | selectivity ratio [8]: > 1.3; selectivity ratio [9]: > 1.3; selectivity ratio [10]: > 1.3; IC50 (Staphylococcus aureus [12]): 10.5 µg/mL (≈ 12.8 µM); MBC (Staphylococcus aureus [12]): > 20 µg/mL; MIC (Staphylococcus aureus [12]): > 20 µg/mL; selectivity ratio [13]: > 1.3
OC(Cn1cncn1)(Cn1cncn1)c1ccc(F)cc1F [FLUCONAZOLE] |  |  |  |  |  |  |  |  |  |  |  |  |  |  |  |  |  |  |  |  | MIC (Cryptococcus neoformans [20]): 9.57 µg/mL (≈ 31.2 µM)
